# Laboratory results reported in ChEMBL document CHEMBL1124441, “Synthesis of congeners and prodrugs. 3. Water-soluble prodrugs of taxol with potent antitumor activity” (1989).
# How the values were obtained:
# Type in all cases: functional, Mus musculus
# Conditions in all cases: route intraperitoneal
# B16 [1] = assay: Antitumor activity in B16 Melanoma system animals is indicated by survivors on day 4 at a dose of 2.75 mg/kg intraperitoneally
# Method in brief: (§1)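 B16 melanoma, 10^6 cells inoculated ip on day 0. Ip treatment started day 1, schedule Q01Dx09 (one dose daily for 9 days). The score is live animals on day 4 over total animals; early deaths are taken as drug toxicity.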
# B16 [2] = assay: Percent of median lifetime of test animals divided by the median lifetime of control animals at a dose of 22 mg/kg intraperitoneally
# Method in brief: (§2)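 B16 melanoma inoculated ip (10⁶ cells) on day 0. Daily ip treatment for 9 days (Q01Dx09) begins day 1, dosed per injection in mg/kg. %T/C is the median lifespan of treated animals divided by that of tumored untreated controls, ×100. Cures are animals alive on the last test day. Toxic deaths are assessed on day 4.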
# B16 [3] = assay: Difference in body weight in grams between test and control animals at a dose of 22 mg/kg intraperitoneally
# Method in brief: (§3)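 B16 melanoma system: 10⁶ tumor cells inoculated ip on day 0. Drug given ip once daily for 9 days (Q01Dx09) starting day 1, dose as mg/kg body weight per injection. Read-out is the body-weight difference in grams, treated minus control animals. Early deaths, taken as toxicity, are scored on day 4.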
# B16 [4] = assay: Percent of median lifetime of test animals divided by the median lifetime of control animals at a dose of 11 mg/kg intraperitoneally; method in brief: as §2
# B16 [5] = assay: Antitumor activity in B16 Melanoma system animals is indicated by survivors on day 4 at a dose of 5.5 mg/kg intraperitoneally; method in brief: as §1
# B16 [6] = assay: Percent of median lifetime of test animals divided by the median lifetime of control animals at a dose of 5.5 mg/kg intraperitoneally; method in brief: as §2
# B16 [7] = assay: Percent of median lifetime of test animals divided by the median lifetime of control animals at a dose of 44 mg/kg intraperitoneally; method in brief: as §2
# B16 [8] = assay: Difference in body weight in grams between test and control animals at a dose of 44 mg/kg intraperitoneally; method in brief: as §3
# B16 [9] = assay: Antitumor activity in B16 Melanoma system animals is indicated by survivors on day 4 at a dose of 11 mg/kg intraperitoneally; method in brief: as §1
# B16 [10] = assay: Antitumor activity in B16 Melanoma system animals is indicated by survivors on day 4 at a dose of 22 mg/kg intraperitoneally; method in brief: as §1
# B16 [11] = assay: Antitumor activity in B16 Melanoma system animals is indicated by survivors on day 4 at a dose of 44 mg/kg intraperitoneally; method in brief: as §1
# B16 [12] = assay: Percent of median lifetime of test animals divided by the median lifetime of control animals at a dose of 2.75 mg/kg intraperitoneally; method in brief: as §2
# B16 [13] = assay: Difference in body weight in grams between test and control animals at a dose of 5.5 mg/kg intraperitoneally; method in brief: as §3
# B16 [14] = assay: Difference in body weight in grams between test and control animals at a dose of 11 mg/kg intraperitoneally; method in brief: as §3
# B16 [15] = assay: Difference in body weight in grams between test and control animals at a dose of 2.75 mg/kg intraperitoneally; method in brief: as §3
# B16 [16] = assay: Antitumor activity in B16 Melanoma system animals is indicated by survivors on day 4 at a dose of 2.5 mg/kg intraperitoneally; design: reference not given here; method in brief: as §1
# B16 [17] = assay: Antitumor activity in B16 Melanoma system animals is indicated by survivors on day 4 at a dose of 10 mg/kg intraperitoneally; design: reference not given here; method in brief: as §1
# B16 [18] = assay: Difference in body weight in grams between test and control animals at a dose of 10 mg/kg intraperitoneally; method in brief: as §3
# B16 [19] = assay: Percent of median lifetime of test animals divided by the median lifetime of control animals at a dose of 5 mg/kg intraperitoneally; method in brief: as §2
# B16 [20] = assay: Percent of median lifetime of test animals divided by the median lifetime of control animals at a dose of 20 mg/kg intraperitoneally; method in brief: as §2
# B16 [21] = assay: Difference in body weight in grams between test and control animals at a dose of 40 mg/kg intraperitoneally; method in brief: as §3
# B16 [22] = assay: Difference in body weight in grams between test and control animals at a dose of 1.25 mg/kg intraperitoneally; method in brief: as §3
# B16 [23] = assay: Percent of median lifetime of test animals divided by the median lifetime of control animals at a dose of 10 mg/kg intraperitoneally; method in brief: as §2
# B16 [24] = assay: Difference in body weight in grams between test and control animals at a dose of 20 mg/kg intraperitoneally; method in brief: as §3
# B16 [25] = assay: Antitumor activity in B16 Melanoma system animals is indicated by survivors on day 4 at a dose of 40 mg/kg intraperitoneally; method in brief: as §1
# B16 [26] = assay: Percent of median lifetime of test animals divided by the median lifetime of control animals at a dose of 2.5 mg/kg intraperitoneally; method in brief: as §2
# B16 [27] = assay: Percent of median lifetime of test animals divided by the median lifetime of control animals at a dose of 1.25 mg/kg intraperitoneally; method in brief: as §2
# B16 [28] = assay: Percent of median lifetime of test animals divided by the median lifetime of control animals at a dose of 40 mg/kg intraperitoneally; method in brief: as §2
# B16 [29] = assay: Difference in body weight in grams between test and control animals at a dose of 5 mg/kg intraperitoneally; method in brief: as §3
# B16 [30] = assay: Antitumor activity in B16 Melanoma system animals is indicated by survivors on day 4 at a dose of 20 mg/kg intraperitoneally; design: reference not given here; method in brief: as §1
# B16 [31] = assay: Antitumor activity in B16 Melanoma system animals is indicated by survivors on day 4 at a dose of 1.25 mg/kg intraperitoneally; method in brief: as §1
# B16 [32] = assay: Difference in body weight in grams between test and control animals at a dose of 2.5 mg/kg intraperitoneally; method in brief: as §3
# B16 [33] = assay: Antitumor activity in B16 Melanoma system animals is indicated by survivors on day 4 at a dose of 5 mg/kg intraperitoneally; method in brief: as §1
SMILES,Activity (B16 [1]),T/C (B16 [2]) [%],Weight difference (B16 [3]) [g],T/C (B16 [4]) [%],Activity (B16 [5]),T/C (B16 [6]) [%],T/C (B16 [7]) [%],Weight difference (B16 [8]) [g],Activity (B16 [9]),Activity (B16 [10]),Activity (B16 [11]),T/C (B16 [12]) [%],other results
CC(=O)OC1C(=O)[C@]2(C)[C@@H](OC(=O)CCC(=O)[O-])C[C@H]3OC[C@@]3(OC(C)=O)[C@H]2[C@H](OC(=O)c2ccccc2)[C@]2(O)CC(OC(=O)C(OC(=O)CCC(=O)[O-])C(NC(=O)c3ccccc3)c3ccccc3)C(C)=C1C2(C)C.[Na+].[Na+] (stereo not given in full),10,109,0,149,10,114,166,0,10,10,10,120,–
CC(=O)OC1C(=O)[C@]2(C)[C@@H](OC(=O)CCC(=O)O)C[C@H]3OC[C@@]3(OC(C)=O)[C@H]2[C@H](OC(=O)c2ccccc2)[C@]2(O)CC(OC(=O)C(OC(=O)CCC(=O)O)C(NC(=O)c3ccccc3)c3ccccc3)C(C)=C1C2(C)C (stereo not given in full),10,105,0.3,124,10,113,114,0,10,10,10,109,Weight difference (B16 [13]): -0.3 g; Weight difference (B16 [14]): 0.1 g; Weight difference (B16 [15]): -0.3 g
CC(=O)OC1C(=O)[C@@]2(C)[C@H]([C@H](OC(=O)c3ccccc3)[C@]3(O)CC(OC(=O)C(OC(=O)CCC(=O)[O-])C(NC(=O)c4ccccc4)c4ccccc4)C(C)=C1C3(C)C)[C@]1(OC(C)=O)CO[C@@H]1C[C@@H]2O.[Na+] (stereo not given in full),–,–,–,–,–,–,–,–,–,–,–,–,Activity (B16 [16]): 10; Activity (B16 [17]): 10; Weight difference (B16 [18]): 0.6 g; T/C (B16 [19]): 166%; T/C (B16 [20]): 201%; Weight difference (B16 [21]): 0.6 g; Weight difference (B16 [22]): 0.1 g; T/C (B16 [23]): 183%; Weight difference (B16 [24]): -0.2 g; Activity (B16 [25]): 10; T/C (B16 [26]): 159%; T/C (B16 [27]): 111%; T/C (B16 [28]): 218%; Weight difference (B16 [29]): 0 g; Activity (B16 [30]): 10; Activity (B16 [31]): 10; Weight difference (B16 [32]): 0.4 g; Survivors on day 4 (B16 [33]): 10
